Experimental data as given in ChEMBL document CHEMBL2029317, “(Z)-2-(2-bromophenyl)-3-{[4-(1-methyl-piperazine)amino]phenyl}acrylonitrile (DG172): an orally bioavailable PPARβ/δ-selective ligand with inverse agonistic properties” (J Med Chem, 2012).
The source made the active and inactive calls. The calls are words filed in the database; no cut-off is given here.

How the values were obtained:
[1] = biological target: T1, Peroxisome proliferator-activated receptor delta (Mus musculus) (UniProt P35396); test: Displacement of fluormone Pan-PPAR Green from mouse recombinant GST-tagged PPARbeta/delta LBD at 1 uM after 60 mins by TR-FRET assay
T1 sequence (whole entry): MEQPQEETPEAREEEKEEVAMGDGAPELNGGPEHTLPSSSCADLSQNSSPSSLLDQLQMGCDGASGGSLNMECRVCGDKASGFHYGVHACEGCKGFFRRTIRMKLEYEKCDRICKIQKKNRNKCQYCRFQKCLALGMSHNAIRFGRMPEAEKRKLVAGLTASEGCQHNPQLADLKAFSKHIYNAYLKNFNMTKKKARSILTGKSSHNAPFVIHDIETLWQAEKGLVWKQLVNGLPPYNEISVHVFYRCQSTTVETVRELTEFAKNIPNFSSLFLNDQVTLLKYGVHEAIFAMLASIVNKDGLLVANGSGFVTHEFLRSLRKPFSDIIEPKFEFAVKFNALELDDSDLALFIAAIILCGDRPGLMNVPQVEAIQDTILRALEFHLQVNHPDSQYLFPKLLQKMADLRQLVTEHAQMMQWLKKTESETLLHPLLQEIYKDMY
Outline: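 Competitive binding by LanthaScreen TR-FRET: recombinant GST-PPARβ/δ LBD, detected through a terbium-labelled anti-GST antibody, was incubated with Fluormone Pan-PPAR Green. Compound was tested at 1 μM. Read-out is the 520 nm/495 nm emission ratio after terbium excitation, as averages of triplicates ± SD.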

[2] = biological target: T1, Peroxisome proliferator-activated receptor delta (Mus musculus); test: Displacement of fluormone Pan-PPAR Green from mouse recombinant GST-tagged PPARbeta/delta LBD after 60 mins by TR-FRET assay
[3] = biological target: T2, Peroxisome proliferator-activated receptor gamma (Homo sapiens) (UniProt P37231); test: Displacement of fluormone Pan-PPAR Green from PPARgamma at 100 to 1000 nM after 60 mins by TR-FRET assay
T2 sequence (whole entry): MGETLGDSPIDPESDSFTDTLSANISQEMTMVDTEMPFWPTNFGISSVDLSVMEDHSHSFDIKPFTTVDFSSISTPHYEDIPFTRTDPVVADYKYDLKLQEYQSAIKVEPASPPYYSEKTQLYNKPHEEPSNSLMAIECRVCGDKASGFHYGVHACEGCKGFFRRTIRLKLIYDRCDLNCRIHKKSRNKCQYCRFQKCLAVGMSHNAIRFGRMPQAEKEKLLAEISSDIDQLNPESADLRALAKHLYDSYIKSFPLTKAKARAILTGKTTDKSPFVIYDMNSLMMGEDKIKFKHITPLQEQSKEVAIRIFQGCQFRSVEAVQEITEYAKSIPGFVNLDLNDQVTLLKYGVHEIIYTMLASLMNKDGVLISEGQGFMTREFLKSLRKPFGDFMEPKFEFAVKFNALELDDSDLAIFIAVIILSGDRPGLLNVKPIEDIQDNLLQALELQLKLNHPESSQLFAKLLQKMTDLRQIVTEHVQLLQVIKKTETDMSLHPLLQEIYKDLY

[4] = Half life in CD1 mouse plasma at 1 mg/kg, iv; format: ADME, organism-based; set-up: dose 1 mg/kg, route intravenous
Outline: (§1)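 Male CD-1 mice dosed iv by tail vein (1 mg/kg) or po by gastric gavage (5 mg/kg). Vehicle was DMSO/Solutol HS 15/PBS pH 7.4 (5/5/90, v/v/v). Blood was taken at eight time points from 10 min to 12 h, by parallel sampling of three mice per point. Plasma was acetonitrile-precipitated and analysed by HPLC-MS/MS, and basic PK parameters were derived.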

[5] = Drug uptake in CD1 mouse blood at 5 mg/kg, po up to 30 mins
[6] = system: Macrophage; test: Inhibition of Angptl expression in mouse Ppard-knock out macrophages at 1 uM after 6 hrs by RT-qPCR analysis; format: functional, cell-based
Outline: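 Macrophages from Ppard null and wild-type mice were treated with compound (1 μM), agonist L165,041 (500 nM) or DMSO solvent for 6 h. Angptl4 mRNA was measured by RT-qPCR with L27 as the normalizer.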

[7] = system: Mus musculus; test: AUC (infinity) in CD1 mouse at 5 mg/kg, po; format: ADME, organism-based, Plasma; set-up: time infinity, dose 5 mg/kg, route oral; conditions: in vivo; outline: as §1
[8] = Cmax in CD1 mouse at 5 mg/kg, po; format: ADME, organism-based; set-up: dose 5 mg/kg, route oral; conditions: in vivo; outline: as §1
[9] = Half life in CD1 mouse at 5 mg/kg, po; format: ADME, organism-based; set-up: dose 5 mg/kg, route oral; conditions: in vivo; outline: as §1
[10] = Oral bioavailability in CD1 mouse at 5 mg/kg; format: ADME, organism-based; conditions: in vivo; outline: as §1
[11] = biological target: T1, Peroxisome proliferator-activated receptor delta (Mus musculus); conditions: 1 uM

| Compound | Activity [1] | Activity [2] | Activity [3] | half-life [4] [h] | concentration at 0.5 h [5] [ng/mL] | inhibition [6] | AUC [7] [ng·h/mL] | Cmax [8] [ng/mL] | half-life [9] [h] | bioavailability [10] [%] | inhibition [11] |
| --- | --- | --- | --- | --- | --- | --- | --- | --- | --- | --- | --- |
| CN(C)c1ccc(/C=C(\C#N)c2ccccc2Cl)cc1 | Active | Active | inactive | 1.27 | ≤ 6 | – | – | – | – | – | – |
| CN1CCN(c2ccc(/C=C(\C#N)c3ccccc3Br)cc2)CC1 | Active | – | inactive | 1.27 | – | inactive | 137 | 94 | 10.6 | 72 | Active |
